This is an account of results in article PMC5599375 (Journal of medicinal chemistry, 2017).

Each structure is given as a SMILES string. Values after ≈ are worked out from the molar mass of the structure shown. “Also recorded” adds a separate entry of the source. Like-named read-outs stand apart in the source and are kept apart here.

Data set [1] concerns the target T1, NDM-1 (Klebsiella pneumoniae, UniProt C7C422). Description: NDM-1 IC50, fluorescent fluorocillin assay. Type of data set: biochemical.
Another data set has as its target T2, MMP-2 (Homo sapiens, UniProt P08253).
T2 sequence (P08253 110-660): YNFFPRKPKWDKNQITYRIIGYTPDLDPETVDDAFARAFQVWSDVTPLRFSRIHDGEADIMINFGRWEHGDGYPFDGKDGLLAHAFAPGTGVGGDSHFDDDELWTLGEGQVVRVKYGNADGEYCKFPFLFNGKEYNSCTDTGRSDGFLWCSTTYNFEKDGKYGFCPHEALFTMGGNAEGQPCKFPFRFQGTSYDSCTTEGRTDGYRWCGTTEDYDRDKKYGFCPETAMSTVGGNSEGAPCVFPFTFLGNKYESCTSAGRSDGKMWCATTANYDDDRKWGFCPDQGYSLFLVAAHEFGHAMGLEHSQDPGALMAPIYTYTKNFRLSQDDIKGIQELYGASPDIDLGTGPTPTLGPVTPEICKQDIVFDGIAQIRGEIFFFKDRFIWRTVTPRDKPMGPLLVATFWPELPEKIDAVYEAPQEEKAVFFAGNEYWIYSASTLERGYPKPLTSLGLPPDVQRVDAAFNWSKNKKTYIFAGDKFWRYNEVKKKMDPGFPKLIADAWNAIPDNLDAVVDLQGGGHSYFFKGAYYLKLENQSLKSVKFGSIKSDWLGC
The data set is described as follows: MMP-2 inhibition, OmniMMP fluorogenic substrate. Type of data set: biochemical. Particulars: at 10 μM. In a few lines:
(§1)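 Human recombinant MMP-2 (1.16 U/well) or MMP-12 (0.007 U/well) was preincubated with test compound (1 mM–5 μM range) for 30 min at 37 °C in 50 mM HEPES, 10 mM CaCl2, 0.05% Brij-35, pH 7.5. The reaction was started with 4 μM OmniMMP substrate (Mca-Pro-Leu-Gly-Leu-Dpa-Ala-Arg-NH2), and the fluorescence increase was monitored over 20 min (ex 320/em 400 nm). No-inhibitor wells were set to 100% and 200 μM NSA to 0%; run in triplicate.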

Another data set addresses MMP-12 (Homo sapiens, UniProt P39900). Description: MMP-12 inhibition, OmniMMP fluorogenic substrate. Type of data set: biochemical. As to conditions: at 10 μM. In a few lines: as §1
The target in another data set is HDAC-1 (Homo sapiens, UniProt Q13547). The data set is described as follows: HDAC-1 inhibition, fluorescence assay. Type of data set: biochemical. As to conditions: at 10 μM. An outline of the steps:
(§2)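 After 5 min preincubation, 20 μM HDAC substrate 3 was added for 30 min at 37 °C, then developer for 15 min at room temperature. Fluorescence ex 360/em 460 nm was read. No-inhibitor wells were set to 100% and 200 μM SAHA to 0%; run in triplicate.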

Another data set addresses T3, HDAC-6 (Homo sapiens, UniProt Q9UBN7).
T3 sequence (Q9UBN7 1-1215): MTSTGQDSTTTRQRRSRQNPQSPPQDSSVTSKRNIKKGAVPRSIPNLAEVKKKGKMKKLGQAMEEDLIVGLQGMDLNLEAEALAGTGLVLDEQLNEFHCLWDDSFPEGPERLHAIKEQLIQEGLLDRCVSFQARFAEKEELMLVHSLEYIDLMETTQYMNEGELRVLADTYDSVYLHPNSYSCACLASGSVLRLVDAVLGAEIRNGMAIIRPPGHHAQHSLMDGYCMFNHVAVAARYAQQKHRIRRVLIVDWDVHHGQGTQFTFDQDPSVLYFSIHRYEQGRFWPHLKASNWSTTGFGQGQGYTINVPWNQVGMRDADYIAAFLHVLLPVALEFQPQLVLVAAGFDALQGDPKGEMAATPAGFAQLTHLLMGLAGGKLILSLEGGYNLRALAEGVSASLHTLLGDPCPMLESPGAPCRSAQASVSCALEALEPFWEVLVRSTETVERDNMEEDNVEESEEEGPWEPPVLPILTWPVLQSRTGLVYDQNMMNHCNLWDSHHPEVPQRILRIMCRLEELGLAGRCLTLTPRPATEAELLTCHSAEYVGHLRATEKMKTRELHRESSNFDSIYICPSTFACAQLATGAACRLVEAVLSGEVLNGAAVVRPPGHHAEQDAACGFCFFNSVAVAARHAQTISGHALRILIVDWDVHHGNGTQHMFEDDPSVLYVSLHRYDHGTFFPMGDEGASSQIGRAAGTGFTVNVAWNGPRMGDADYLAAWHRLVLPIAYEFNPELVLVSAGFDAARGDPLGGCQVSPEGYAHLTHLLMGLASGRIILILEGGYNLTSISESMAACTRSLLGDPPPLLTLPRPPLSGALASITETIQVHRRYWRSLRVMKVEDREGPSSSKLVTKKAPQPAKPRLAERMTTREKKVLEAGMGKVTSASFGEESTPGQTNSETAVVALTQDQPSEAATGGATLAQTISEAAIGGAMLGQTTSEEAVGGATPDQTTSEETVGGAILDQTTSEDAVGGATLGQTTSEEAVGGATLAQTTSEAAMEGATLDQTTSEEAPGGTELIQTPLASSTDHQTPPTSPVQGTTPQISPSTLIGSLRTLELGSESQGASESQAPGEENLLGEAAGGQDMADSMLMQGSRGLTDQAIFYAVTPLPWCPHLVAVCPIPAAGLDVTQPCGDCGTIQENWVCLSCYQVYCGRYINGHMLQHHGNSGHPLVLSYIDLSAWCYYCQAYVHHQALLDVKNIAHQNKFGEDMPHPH
Description: HDAC-6 inhibition, fluorescence assay. Type of data set: biochemical. Particulars: at 10 μM. An outline of the steps:
as §2

The target of data set [2] is Human carbonic anhydrase II (Homo sapiens, UniProt P00918). Description: hCAII inhibition, p-nitrophenyl acetate assay. Type of data set: biochemical. In a few lines: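 Esterase activity was started with 500 μM p-nitrophenyl acetate and followed at 405 nm for 15 min. No-inhibitor wells were set to 100% and 50 μM benzene sulfonamide to 0%; run in triplicate.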
The test system of data set [3] is Zn(II)-dependent metalloenzymes (HDACs, MMPs, CAs). The data set is described as follows: Panel of Zn. It is filed as biochemical. As to conditions: 50 – 100 μM; data not shown.
Data set [4] has as its target T1, NDM-1. The data set is described as follows: NDM-1 IC50 variation with exogenous Zn. Type of data set: biochemical. As to conditions: Figure S3.
In data set [5] the target is T1, NDM-1. Particulars: for Zn(II) content of NDM-1 after incubation and dialysis: NDM-1 8 μM, 50 mM HEPES pH 7.5.
For data set [6], the target named is T1, NDM-1. It is filed as binding. As to conditions: 2 μM NDM-1, up to 32 μM compound.
The test system of data set [7] is E. coli and K. pneumoniae clinical isolates expressing blaNDM-1. Description: organism not typed. Type of data set: cell-based.
The next data set relates to HEK293 cells. Description: Cytotoxicity assay. It is filed as cell-based, human. As to conditions: concentrations relevant to the MIC studies; 4 and 24 h.
Data set [8] can be described thus: Control titration of L-tryptophan fluorescence. As to conditions: 2 μM L-tryptophan.
Data set [9] has as its system clinical E. coli isolates expressing blaNDM-1. Description: microbe, parasite or virus in culture. Particulars: Escherichia coli. It is filed as cell-based.
Data set [10] deals with clinical K. pneumoniae isolates expressing blaNDM-1. Description: microbe, parasite or virus in culture. Type of data set: cell-based. Particulars: Klebsiella pneumoniae.

T1 sequence (C7C422 29-270 limits assumed): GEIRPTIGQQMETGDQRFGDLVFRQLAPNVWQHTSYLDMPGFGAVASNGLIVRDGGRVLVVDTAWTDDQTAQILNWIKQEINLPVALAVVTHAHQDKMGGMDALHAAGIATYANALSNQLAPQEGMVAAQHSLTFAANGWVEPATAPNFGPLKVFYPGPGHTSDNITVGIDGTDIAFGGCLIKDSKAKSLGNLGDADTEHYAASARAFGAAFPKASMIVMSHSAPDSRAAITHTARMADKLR
HDAC-1, sequence (Q13547 whole entry): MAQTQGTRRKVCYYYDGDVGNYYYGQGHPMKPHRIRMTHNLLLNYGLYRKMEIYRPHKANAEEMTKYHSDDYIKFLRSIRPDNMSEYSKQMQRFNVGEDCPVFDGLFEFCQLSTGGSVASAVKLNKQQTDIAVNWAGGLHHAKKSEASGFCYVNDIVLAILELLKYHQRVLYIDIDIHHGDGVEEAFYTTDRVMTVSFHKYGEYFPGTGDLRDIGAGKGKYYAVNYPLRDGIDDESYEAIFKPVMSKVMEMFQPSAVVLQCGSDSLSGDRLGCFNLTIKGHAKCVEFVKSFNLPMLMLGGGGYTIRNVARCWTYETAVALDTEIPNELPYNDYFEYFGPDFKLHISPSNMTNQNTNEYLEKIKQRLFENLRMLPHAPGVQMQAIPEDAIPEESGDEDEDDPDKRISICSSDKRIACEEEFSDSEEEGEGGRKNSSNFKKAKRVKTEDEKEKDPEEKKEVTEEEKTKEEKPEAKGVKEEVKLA
MMP-12, sequence (P39900 106-470): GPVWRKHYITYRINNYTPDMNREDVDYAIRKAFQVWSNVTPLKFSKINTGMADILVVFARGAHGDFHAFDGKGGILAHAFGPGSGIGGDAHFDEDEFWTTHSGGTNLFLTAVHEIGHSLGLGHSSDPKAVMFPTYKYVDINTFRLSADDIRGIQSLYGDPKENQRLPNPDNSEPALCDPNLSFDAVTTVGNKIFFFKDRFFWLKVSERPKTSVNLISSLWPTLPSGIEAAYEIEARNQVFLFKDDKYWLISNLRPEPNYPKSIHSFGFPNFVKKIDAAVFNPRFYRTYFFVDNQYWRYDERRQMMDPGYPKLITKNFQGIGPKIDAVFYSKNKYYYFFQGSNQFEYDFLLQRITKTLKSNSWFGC

`Nc1cccc(-c2cc(C(=O)O)nc(C(=O)O)c2)c1` [Compound 36, 4-(3-Aminophenyl)pyridine-2,6-dicarboxylic acid] came in with a ligand efficiency on NDM-1 [1] of 0.5 kcal/mol/non-H atom. For the same molecule, the “fold improvement in inhibition compared to DPA” value on NDM-1 [1] (fluorescent assay) turned out to be 4 fold. For the same molecule, the “Percent inhibition of MMP-2” value at MMP-2 is listed as “some inhibition”. Also, at MMP-12, the “Percent inhibition of MMP-12” value was “some inhibition”. In addition, on HDAC-1, the “Percent inhibition of HDAC-1” value is on record as “did not show inhibition; also recorded: No inhibition”. Besides, the “Percent inhibition of HDAC-6” value at HDAC-6 is reported as “did not show inhibition; also recorded: No inhibition”. Besides, the “selectivity for NDM-1 over human CAII” value in data set [2] was “at least 500 fold”. Also, the “Percent inhibition of hCAII” value in data set [2] (at 10 μM) was “did not show inhibition; also recorded: No inhibition”. In [3], the “inhibition of Zn(II) metalloenzymes at higher concentrations” value was < 50%. On NDM-1 [4], the “effect of exogenous Zn(II) in the assay buffer on NDM-1 inhibition” value was “little impact on the IC50 value”. At NDM-1 [5], the “Zn(II) content of NDM-1 after incubation and dialysis” value (shortened to “Zn(II) content”) is on record as “no significant removal of Zn(II)”. At NDM-1 [5] (~24 μM compound), the “Zn(II) removed from NDM-1” value is reported as 10–20%. The “quenching of intrinsic tryptophan fluorescence of NDM-1” value at NDM-1 [6] is reported as 50–60%. Besides, the “effect on bacterial growth of compound alone” value in data set [7] (36 alone (100 mg/L), all E. coli and K. pneumoniae strains) is on record as “no effect on growth”. The “toxicity to HEK293 cells (growth, morphology, viability)” value in the data set on HEK293 cells is reported as “not adversely effected; also recorded: did not exhibit cytotoxicity; also recorded: no toxicity was observed”.
In the case of `O=C(O)c1cccc(C(=O)O)n1` [DPA, 2,6-dipicolinic acid], on NDM-1 [4], the “effect of exogenous Zn(II) in the assay buffer on NDM-1 inhibition” value is listed as “diminishes the inhibition activity”. The “Zn(II) content” value on NDM-1 [5] is given as “significant loss in Zn(II) content”.
Regarding `O=C(O)CN(CCN(CC(=O)O)CC(=O)O)CC(=O)O` [EDTA, ethylenediaminetetraacetic acid], in data set [8], the “reduction of fluorescence emission of L-tryptophan” value was “no change”.
Turning to `C[C@@H](O)[C@H]1C(=O)N2C(C(=O)O)=C(SCCN=CN)C[C@H]12` [Imipenem, imipenem], the MIC in data set [9] (read-out: MIC, imipenem, E. coli isolate Ah8.71) stood at 16 µg/mL (≈ 53.4 µM); in data set [9] (read-out: MIC, imipenem, E. coli isolate Ah8.73), 16 µg/mL (≈ 53.4 µM); in data set [9] (read-out: MIC, imipenem, E. coli isolate Ah8.75), 16 µg/mL (≈ 53.4 µM); in data set [9] (read-out: MIC, imipenem, E. coli isolate Ch8.68), 16 µg/mL (≈ 53.4 µM); in [9] (read-out: MIC, imipenem, E. coli isolate Ch8.69) it was 4 µg/mL (≈ 13.4 µM); in [9] (read-out: MIC, imipenem, E. coli isolate Ch8.70), 16 µg/mL (≈ 53.4 µM). Further, the MIC in data set [9] (read-out: MIC, imipenem, E. coli isolate Ch8.72) turned out to be 16 µg/mL (≈ 53.4 µM); in data set [10] (read-out: MIC, imipenem, K. pneumoniae isolate Cm1.62) it was 16 µg/mL (≈ 53.4 µM); in [10] (read-out: MIC, imipenem, K. pneumoniae isolate Cm1.63), 8 µg/mL (≈ 26.7 µM); in [10] (read-out: MIC, imipenem, K. pneumoniae isolate Pd1.48), 8 µg/mL (≈ 26.7 µM); in data set [10] (read-out: MIC, imipenem, K. pneumoniae isolate Pd1.49), 4 µg/mL (≈ 13.4 µM); in data set [10] (read-out: MIC, imipenem, K. pneumoniae isolate Pd1.50), 8 µg/mL (≈ 26.7 µM). Also, the MIC in data set [10] (read-out: MIC, imipenem, K. pneumoniae isolate Pd1.53) is 8 µg/mL (≈ 26.7 µM); in [10] (read-out: MIC, imipenem, K. pneumoniae isolate Pd1.54), 8 µg/mL (≈ 26.7 µM); in data set [10] (read-out: MIC, imipenem, K. pneumoniae isolate Pd1.55), 8 µg/mL (≈ 26.7 µM); in data set [7] (read-out: MICs of imipenem alone), 4 to 16 µg/mL (≈ 13.4 to 53.4 µM).
Consider `C[C@H](CS)C(=O)N1CCC[C@H]1C(=O)O` [L-Captopril], for which, at NDM-1 [5], the “Zn(II) content” value was “did not change”. In data set [8], the “reduction of fluorescence emission of L-tryptophan” value is listed as “no change”.
